Legend:
[1] = in vivo; details: rat
[2] = test system: HeLa; assay: Antiviral activities in a cell culture HIV-1 infectivity inhibition assay using HeLa cells; assay type: functional; details: Homo sapiens
[3] = test system: HeLa; assay: Antiviral activities in a cell culture HIV-1 infectivity inhibition assay using HeLa cells plus 50% normal human serum; assay type: functional
[4] = in vivo; details: rat, plasma
[5] = in vivo; details: rat; remark: listed apart in the source
[6] = target: C-C chemokine receptor type 5 (Homo sapiens, UniProt P51681); assay: Inhibitory concentration for displacement of [125I]-MIP-1 alpha from recombinant human CC chemokine receptor 5 (CCR5) expressed in CHO cell; assay type: cell-based
C-C chemokine receptor type 5, sequence (P51681 whole entry): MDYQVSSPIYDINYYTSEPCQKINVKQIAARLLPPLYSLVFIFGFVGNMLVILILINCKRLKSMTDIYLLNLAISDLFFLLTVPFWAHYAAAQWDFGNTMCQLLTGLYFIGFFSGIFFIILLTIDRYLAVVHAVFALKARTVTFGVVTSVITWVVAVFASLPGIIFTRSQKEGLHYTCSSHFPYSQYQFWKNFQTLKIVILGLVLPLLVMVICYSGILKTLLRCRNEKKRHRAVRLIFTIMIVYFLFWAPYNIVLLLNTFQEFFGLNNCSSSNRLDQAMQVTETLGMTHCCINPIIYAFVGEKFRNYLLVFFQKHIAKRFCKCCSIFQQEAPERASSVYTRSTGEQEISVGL
Procedure, shortened: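 Competitive binding to CCR5 on CHO cell membranes, read as displacement of [125I]-labeled MIP-1α. IC50 values are means of triplicate determinations. Standard errors were normally <15% within an assay. Assay-to-assay variation was within ±2-fold, judged from a standard compound.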

Structure (SMILES)	half-life [1] [h]	IC90 [2] [nM]	clearance [4] [mL/min/kg]	bioavailability [5] [%]	IC50 [6] [nM]	IC90 [3] [nM]
CCOc1ccc(Cc2cc(C3CCN(C[C@H]4CN([C@@H](C(=O)O)[C@@H](C)CC)C[C@@H]4c4cccc(F)c4)CC3)n(CC)n2)cc1	0.98	< 0.14	4.4	5.9	0.6	33
CC[C@H](C)[C@H](C(=O)O)N1C[C@H](CN2CCC(c3cc(Cc4ccc(OC5CCC5)cc4)nn3CC)CC2)[C@@H](c2cccc(F)c2)C1	1.2	< 0.14	2.7	68	1.3	11
CC[C@@H](C)[C@H](C(=O)O)N1C[C@H](CN2CCC(c3cc(Cc4ccc(O)cc4)nn3CC)CC2)[C@@H](c2cccc(F)c2)C1	–	< 0.14	–	–	0.6	11
CCn1nc(Cc2ccc(OC(F)(F)F)cc2)cc1C1CCN(C[C@H]2CN([C@@H](C(=O)O)C(C)C)C[C@@H]2c2cccc(F)c2)CC1	–	3.7	–	–	0.8	300
CCn1nc(Cc2ccccc2F)cc1C1CCN(C[C@H]2CN([C@@H](C(=O)O)C(C)C)C[C@@H]2c2cccc(F)c2)CC1	–	11	–	–	2.2	> 300
CCOc1ccc(Cc2cc(C3CCN(C[C@H]4CN([C@@H](C(=O)O)C(C)(C)C)C[C@@H]4c4cccc(F)c4)CC3)n(CC)n2)cc1F	–	< 0.14	–	–	0.7	11
CC[C@@H](C)[C@H](C(=O)O)N1C[C@H](CN2CCC(c3cc(Cc4ccc(Oc5ccccc5)cc4)nn3CC)CC2)[C@@H](c2cccc(F)c2)C1	–	3.7	–	–	0.5	300
CCn1nc(Cc2ccc(C#N)cc2)cc1C1CCN(C[C@H]2CN([C@@H](C(=O)O)C3CCCCC3)C[C@@H]2c2cccc(F)c2)CC1	–	0.4	–	–	1.7	11
CCn1nc(Cc2ccc(Oc3ccccc3)cc2)cc1C1CCN(C[C@H]2CN([C@@H](C(=O)O)C(C)(C)C)C[C@@H]2c2cccc(F)c2)CC1	–	3.7	–	–	0.4	300
CCCOc1ccc(Cc2cc(C3CCN(C[C@H]4CN([C@@H](C(=O)O)[C@@H](C)CC)C[C@@H]4c4cccc(F)c4)CC3)n(CC)n2)cc1	–	< 0.14	–	–	1.1	100
CC[C@H](C)[C@H](C(=O)O)N1C[C@H](CN2CCC(c3cc(Cc4ccc(C)cc4)nn3CC)CC2)[C@@H](c2cccc(F)c2)C1	–	< 0.14	–	–	0.3	11
CCn1nc(Cc2ccc(C(C)C)cc2)cc1C1CCN(C[C@H]2CN([C@@H](C(=O)O)C(C)(C)C)C[C@@H]2c2cccc(F)c2)CC1	–	0.4	–	–	0.6	33
CCn1nc(Cc2ccc(C(F)(F)F)cc2)cc1C1CCN(C[C@H]2CN([C@@H](C(=O)O)C(C)C)C[C@@H]2c2cccc(F)c2)CC1	–	3.7	–	–	2	100
CC[C@H](C)[C@H](C(=O)O)N1C[C@H](CN2CCC(c3cc(CC4CCCCC4)nn3CC)CC2)[C@@H](c2cccc(F)c2)C1	–	1.2	–	–	1.2	300
CCn1nc(Cc2ccc(S(C)(=O)=O)cc2)cc1C1CCN(C[C@H]2CN([C@@H](C(=O)O)C3CCCCC3)C[C@@H]2c2cccc(F)c2)CC1	–	0.4	–	–	2.3	11
CCCOc1ccc(Cc2cc(C3CCN(C[C@H]4CN([C@@H](C(=O)O)C(C)C)C[C@@H]4c4cccc(F)c4)CC3)n(CC)n2)cc1	–	3.7	–	–	0.8	> 300
CCn1nc(Cc2cccc(C#N)c2)cc1C1CCN(C[C@H]2CN([C@@H](C(=O)O)C(C)(C)C)C[C@@H]2c2cccc(F)c2)CC1	–	< 0.14	–	–	1	11
CC[C@@H](C)[C@H](C(=O)O)N1C[C@H](CN2CCC(c3cc(Cc4ccc(OC5CC5)cc4)nn3CC)CC2)[C@@H](c2cccc(F)c2)C1	–	< 0.14	–	–	0.3	33
CC[C@@H](C)[C@H](C(=O)O)N1C[C@H](CN2CCC(c3cc(Cc4ccc(OC(F)F)cc4)nn3CC)CC2)[C@@H](c2cccc(F)c2)C1	–	< 0.14	–	–	0.6	11

The remaining molecules from weak to strong by IC50 [6], led by results:

half-life [1] [h]	IC90 [2] [nM]	clearance [4] [mL/min/kg]	bioavailability [5] [%]	IC50 [6] [nM]	Structure (SMILES)	IC90 [3] [nM]
–	11	–	–	13.1	CCn1nc(Cc2cccnc2)cc1C1CCN(C[C@H]2CN([C@@H](C(=O)O)C(C)C)C[C@@H]2c2cccc(F)c2)CC1	300
–	0.4	–	–	1.3	CCn1nc(Cc2ccc(OC)cc2)cc1C1CCN(C[C@H]2CN([C@@H](C(=O)O)C(C)C)C[C@@H]2c2cccc(F)c2)CC1	100
–	< 0.14	–	–	0.8	CCOc1cccc(Cc2cc(C3CCN(C[C@H]4CN([C@@H](C(=O)O)[C@H](C)CC)C[C@@H]4c4cccc(F)c4)CC3)n(CC)n2)c1	> 300
3.5	0.4	0.62	65	0.7	CCn1nc(Cc2ccc(OC3CCC3)cc2)cc1C1CCN(C[C@H]2CN([C@@H](C(=O)O)C(C)(C)C)C[C@@H]2c2cccc(F)c2)CC1	33
–	1.2	–	–	0.7	CCCOc1ccc(Cc2cc(C3CCN(C[C@H]4CN([C@@H](C(=O)O)C5CCCCC5)C[C@@H]4c4cccc(F)c4)CC3)n(CC)n2)cc1	100
–	< 0.14	–	–	0.7	CCn1nc(Cc2cccc(OC)c2)cc1C1CCN(C[C@H]2CN([C@@H](C(=O)O)C(C)(C)C)C[C@@H]2c2cccc(F)c2)CC1	33
–	< 0.14	–	–	0.6	CCn1nc(Cc2ccc(C)cc2)cc1C1CCN(C[C@H]2CN([C@@H](C(=O)O)C(C)(C)C)C[C@@H]2c2cccc(F)c2)CC1	33
–	1.2	–	–	0.5	CC[C@@H](C)[C@H](C(=O)O)N1C[C@H](CN2CCC(c3cc(Cc4ccc(-c5ccccc5)cc4)nn3CC)CC2)[C@@H](c2cccc(F)c2)C1	300
–	11	–	–	0.5	CCCCOc1ccc(Cc2cc(C3CCN(C[C@H]4CN([C@@H](C(=O)O)C(C)C)C[C@@H]4c4cccc(F)c4)CC3)n(CC)n2)cc1	300
–	11	–	–	0.5	CCn1nc(Cc2ccc(O)cc2)cc1C1CCN(C[C@H]2CN([C@@H](C(=O)O)C3CCCCC3)C[C@@H]2c2cccc(F)c2)CC1	33
–	< 0.14	–	–	0.5	CC[C@H](C)[C@H](C(=O)O)N1C[C@H](CN2CCC(c3cc(Cc4ccc(OC)c(C#N)c4)nn3CC)CC2)[C@@H](c2cccc(F)c2)C1	33
2.5	0.4	1.1	77	0.4	CCn1nc(Cc2ccc(C(C)(C)C)cc2)cc1C1CCN(C[C@H]2CN([C@@H](C(=O)O)C(C)(C)C)C[C@@H]2c2cccc(F)c2)CC1	33
–	< 0.14	–	–	0.4	CCOc1ccc(Cc2cc(C3CCN(C[C@H]4CN([C@@H](C(=O)O)[C@H](C)CC)C[C@@H]4c4cccc(F)c4)CC3)n(CC)n2)cc1F	33
–	< 0.14	–	–	0.3	CC[C@H](C)[C@H](C(=O)O)N1C[C@H](CN2CCC(c3cc(Cc4ccc(OC(F)F)cc4)nn3CC)CC2)[C@@H](c2cccc(F)c2)C1	11
